Data from ChEMBL document CHEMBL3351764, “Design, synthesis and biological activity of flavonoid derivatives as selective agonists for neuromedin U 2 receptor” (Bioorg Med Chem, 2014).
The source made the active and inactive calls. The calls are words filed in the database; no cut-off is given here.

Key:
[1] = target: Melanocortin receptor 5 (Mus musculus) (UniProt P41149); assay: Agonist activity at mouse MC5 receptor at 100 uM to 5 mM
[2] = target: T1, Adenosine receptor A1 (Homo sapiens) (UniProt P30542); assay: Agonist activity at human A1 receptor at 100 uM to 5 mM
T1 sequence (whole entry): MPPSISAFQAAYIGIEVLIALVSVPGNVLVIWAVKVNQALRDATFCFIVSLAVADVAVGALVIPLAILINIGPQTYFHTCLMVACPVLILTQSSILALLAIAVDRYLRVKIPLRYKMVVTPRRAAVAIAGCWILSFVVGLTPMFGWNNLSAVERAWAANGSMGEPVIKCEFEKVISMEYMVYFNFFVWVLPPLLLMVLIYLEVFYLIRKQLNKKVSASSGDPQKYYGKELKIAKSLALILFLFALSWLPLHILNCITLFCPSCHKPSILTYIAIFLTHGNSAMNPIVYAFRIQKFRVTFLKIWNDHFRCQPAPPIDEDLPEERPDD

[3] = target: Adrenocorticotropic hormone receptor (Homo sapiens) (UniProt Q01718); assay: Agonist activity at human MC2 receptor at 100 uM to 5 mM
Adrenocorticotropic hormone receptor (Homo sapiens), sequence (Q01718 whole entry): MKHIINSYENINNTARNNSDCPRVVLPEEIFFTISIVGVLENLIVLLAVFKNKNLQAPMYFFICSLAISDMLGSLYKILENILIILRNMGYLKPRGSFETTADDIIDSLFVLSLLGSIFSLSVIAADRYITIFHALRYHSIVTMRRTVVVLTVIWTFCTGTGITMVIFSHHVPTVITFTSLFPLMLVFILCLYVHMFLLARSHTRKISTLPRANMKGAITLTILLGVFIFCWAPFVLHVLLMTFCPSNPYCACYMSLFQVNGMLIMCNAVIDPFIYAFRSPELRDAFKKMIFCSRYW

[4] = target: T2, Neuropeptide Y receptor type 5 (Homo sapiens) (UniProt Q15761); assay: Agonist activity at human NPY5 receptor at 100 uM to 5 mM
T2 sequence (whole entry): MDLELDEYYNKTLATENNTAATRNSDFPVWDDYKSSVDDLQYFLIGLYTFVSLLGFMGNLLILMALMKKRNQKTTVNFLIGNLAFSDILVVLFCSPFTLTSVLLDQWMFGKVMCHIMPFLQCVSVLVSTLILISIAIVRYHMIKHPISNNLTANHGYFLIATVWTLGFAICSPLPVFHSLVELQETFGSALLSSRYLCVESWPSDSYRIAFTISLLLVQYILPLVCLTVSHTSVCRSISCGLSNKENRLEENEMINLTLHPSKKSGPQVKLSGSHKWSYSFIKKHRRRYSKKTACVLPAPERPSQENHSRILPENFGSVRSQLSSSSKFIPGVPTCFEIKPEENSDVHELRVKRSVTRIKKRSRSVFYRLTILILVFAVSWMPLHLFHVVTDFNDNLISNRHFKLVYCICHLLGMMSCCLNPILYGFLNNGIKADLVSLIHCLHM

Neuromedin-U receptor 2 = Neuromedin-U receptor 2 (Homo sapiens, UniProt Q9GZQ4); assay: Agonist activity at human NMU2R transfected in HEK293 cells after 7 hrs by luciferase reporter gene assay; assay type: cell-based
Neuromedin-U receptor 2, sequence (Q9GZQ4 whole entry): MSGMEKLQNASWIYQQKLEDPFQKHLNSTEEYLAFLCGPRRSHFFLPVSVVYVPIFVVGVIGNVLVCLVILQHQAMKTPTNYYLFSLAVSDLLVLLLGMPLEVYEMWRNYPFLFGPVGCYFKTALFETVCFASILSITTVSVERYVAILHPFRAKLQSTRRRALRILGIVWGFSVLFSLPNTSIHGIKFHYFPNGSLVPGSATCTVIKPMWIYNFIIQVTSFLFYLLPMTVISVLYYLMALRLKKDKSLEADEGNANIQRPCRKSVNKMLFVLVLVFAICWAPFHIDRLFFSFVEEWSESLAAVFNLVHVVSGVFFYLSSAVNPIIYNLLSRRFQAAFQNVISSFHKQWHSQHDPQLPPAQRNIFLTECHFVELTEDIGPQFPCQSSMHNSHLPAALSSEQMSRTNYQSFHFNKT
Outline: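 HEK-293 cells were stably co-transfected with a reporter gene construct and human NMU2R cDNA in pcDNA3.1(+), maintained under G418 selection at 37 °C in 5% CO2, then seeded and incubated overnight. Compounds were added at various concentrations for 7 h at 37 °C, followed by Bright-Glo luciferase read-out. Forskolin and NMU served as positive controls. EC50 was fitted by four-parameter logistic regression; means ± SEM of three independent experiments.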

[5] = target: Melanocortin receptor 3 (Homo sapiens) (UniProt P41968); assay: Agonist activity at human MC3 receptor at 100 uM to 5 mM
Melanocortin receptor 3 (Homo sapiens), sequence (P41968 whole entry): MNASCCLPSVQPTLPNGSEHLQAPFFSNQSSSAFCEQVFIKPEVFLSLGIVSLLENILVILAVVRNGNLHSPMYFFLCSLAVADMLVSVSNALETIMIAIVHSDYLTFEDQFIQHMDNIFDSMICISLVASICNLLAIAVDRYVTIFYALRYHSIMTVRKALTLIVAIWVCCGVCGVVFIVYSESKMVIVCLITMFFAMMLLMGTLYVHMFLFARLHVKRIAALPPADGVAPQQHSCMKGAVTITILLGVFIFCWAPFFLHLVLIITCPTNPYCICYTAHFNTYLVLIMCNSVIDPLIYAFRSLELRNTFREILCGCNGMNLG

[6] = target: D(1B) dopamine receptor (Homo sapiens) (UniProt P21918); assay: Agonist activity at human D5 receptor at 100 uM to 5 mM
D(1B) dopamine receptor (Homo sapiens), sequence (P21918 whole entry): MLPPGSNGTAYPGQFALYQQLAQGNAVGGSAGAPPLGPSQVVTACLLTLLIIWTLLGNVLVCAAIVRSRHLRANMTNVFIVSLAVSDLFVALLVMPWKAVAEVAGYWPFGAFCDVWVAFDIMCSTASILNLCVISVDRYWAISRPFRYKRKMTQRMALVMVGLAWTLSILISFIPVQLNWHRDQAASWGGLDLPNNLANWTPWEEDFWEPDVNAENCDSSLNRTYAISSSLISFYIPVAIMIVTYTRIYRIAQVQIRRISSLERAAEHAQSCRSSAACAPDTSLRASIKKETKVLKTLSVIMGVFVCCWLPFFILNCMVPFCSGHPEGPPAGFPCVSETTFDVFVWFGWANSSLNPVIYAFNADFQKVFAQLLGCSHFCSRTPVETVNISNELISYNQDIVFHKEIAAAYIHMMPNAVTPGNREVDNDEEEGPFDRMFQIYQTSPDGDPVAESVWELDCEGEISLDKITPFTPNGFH

[7] = target: Adenosine receptor A2a (Homo sapiens) (UniProt P29274); assay: Agonist activity at human A2a receptor at 100 uM to 5 mM
Adenosine receptor A2a (Homo sapiens), sequence (P29274 whole entry): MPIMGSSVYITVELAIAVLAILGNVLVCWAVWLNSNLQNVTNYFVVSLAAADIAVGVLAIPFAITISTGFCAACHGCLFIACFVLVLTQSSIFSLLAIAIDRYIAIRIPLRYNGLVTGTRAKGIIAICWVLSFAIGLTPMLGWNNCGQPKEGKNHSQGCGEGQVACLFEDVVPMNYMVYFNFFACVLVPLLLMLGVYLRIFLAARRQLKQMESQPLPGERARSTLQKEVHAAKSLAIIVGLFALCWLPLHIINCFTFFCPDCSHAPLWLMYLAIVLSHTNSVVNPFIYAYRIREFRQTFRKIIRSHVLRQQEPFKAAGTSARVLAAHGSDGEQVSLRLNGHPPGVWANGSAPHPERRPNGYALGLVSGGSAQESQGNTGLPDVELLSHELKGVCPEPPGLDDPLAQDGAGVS

[8] = target: Melanocortin receptor 4 (Mus musculus) (UniProt P56450); assay: Agonist activity at mouse MC4 receptor at 100 uM to 5 mM
Melanocortin receptor 4 (Mus musculus), sequence (P56450 whole entry): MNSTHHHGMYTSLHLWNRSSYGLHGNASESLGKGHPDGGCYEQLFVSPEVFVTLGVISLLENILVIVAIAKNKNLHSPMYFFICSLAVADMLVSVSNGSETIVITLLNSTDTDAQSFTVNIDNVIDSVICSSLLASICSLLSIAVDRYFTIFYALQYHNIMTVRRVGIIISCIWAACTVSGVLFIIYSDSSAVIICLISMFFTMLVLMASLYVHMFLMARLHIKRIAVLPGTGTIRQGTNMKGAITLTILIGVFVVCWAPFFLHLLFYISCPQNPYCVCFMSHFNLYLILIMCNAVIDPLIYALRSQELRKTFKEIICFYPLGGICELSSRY

[9] = target: T3, Neuromedin-U receptor 1 (Homo sapiens) (UniProt Q9HB89); assay: Agonist activity at human NMU1 receptor at 100 uM to 5 mM
T3 sequence (whole entry): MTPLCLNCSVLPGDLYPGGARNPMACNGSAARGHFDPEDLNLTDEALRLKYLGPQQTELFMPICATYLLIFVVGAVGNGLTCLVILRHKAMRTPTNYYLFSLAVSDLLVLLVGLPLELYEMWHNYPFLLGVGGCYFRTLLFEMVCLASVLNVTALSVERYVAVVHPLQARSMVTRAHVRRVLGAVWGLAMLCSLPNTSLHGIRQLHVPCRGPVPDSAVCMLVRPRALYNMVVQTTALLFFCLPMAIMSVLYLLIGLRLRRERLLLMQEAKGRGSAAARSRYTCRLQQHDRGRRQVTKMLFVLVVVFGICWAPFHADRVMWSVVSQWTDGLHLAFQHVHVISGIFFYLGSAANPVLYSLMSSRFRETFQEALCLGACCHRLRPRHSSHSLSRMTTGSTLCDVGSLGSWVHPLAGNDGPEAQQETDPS

[10] = target: T4, C5a anaphylatoxin chemotactic receptor 1 (Homo sapiens) (UniProt P21730); assay: Agonist activity at human C5a receptor at 100 uM to 5 mM
T4 sequence (whole entry): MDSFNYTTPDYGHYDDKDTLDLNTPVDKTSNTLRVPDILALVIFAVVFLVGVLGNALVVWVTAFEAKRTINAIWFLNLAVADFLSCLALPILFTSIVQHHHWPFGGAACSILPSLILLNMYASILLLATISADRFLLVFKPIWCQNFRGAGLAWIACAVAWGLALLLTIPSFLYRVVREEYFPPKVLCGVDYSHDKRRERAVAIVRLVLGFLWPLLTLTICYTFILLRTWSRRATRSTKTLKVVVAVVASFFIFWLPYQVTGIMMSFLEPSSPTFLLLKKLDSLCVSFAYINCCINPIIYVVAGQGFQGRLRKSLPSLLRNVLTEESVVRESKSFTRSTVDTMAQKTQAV

[11] = target: Glucagon receptor (Homo sapiens) (UniProt P47871); assay: Agonist activity at human Glu receptor at 100 uM to 5 mM
Glucagon receptor (Homo sapiens), sequence (P47871 whole entry): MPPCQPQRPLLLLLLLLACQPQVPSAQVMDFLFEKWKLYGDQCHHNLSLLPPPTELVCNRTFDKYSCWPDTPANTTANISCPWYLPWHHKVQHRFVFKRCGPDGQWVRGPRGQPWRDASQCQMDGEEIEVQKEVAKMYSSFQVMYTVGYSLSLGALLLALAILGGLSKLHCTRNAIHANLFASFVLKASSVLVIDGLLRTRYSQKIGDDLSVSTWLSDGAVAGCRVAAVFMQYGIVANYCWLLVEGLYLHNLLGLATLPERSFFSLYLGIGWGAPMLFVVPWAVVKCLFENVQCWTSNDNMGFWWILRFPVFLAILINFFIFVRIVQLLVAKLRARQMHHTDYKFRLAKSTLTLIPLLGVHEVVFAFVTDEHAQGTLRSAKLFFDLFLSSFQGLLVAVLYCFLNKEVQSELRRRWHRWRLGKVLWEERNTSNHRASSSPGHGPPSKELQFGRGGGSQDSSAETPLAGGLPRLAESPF

[12] = target: T5, Adenosine receptor A3 (Homo sapiens) (UniProt P0DMS8); assay: Agonist activity at human A3 receptor at 100 uM to 5 mM
T5 sequence (whole entry): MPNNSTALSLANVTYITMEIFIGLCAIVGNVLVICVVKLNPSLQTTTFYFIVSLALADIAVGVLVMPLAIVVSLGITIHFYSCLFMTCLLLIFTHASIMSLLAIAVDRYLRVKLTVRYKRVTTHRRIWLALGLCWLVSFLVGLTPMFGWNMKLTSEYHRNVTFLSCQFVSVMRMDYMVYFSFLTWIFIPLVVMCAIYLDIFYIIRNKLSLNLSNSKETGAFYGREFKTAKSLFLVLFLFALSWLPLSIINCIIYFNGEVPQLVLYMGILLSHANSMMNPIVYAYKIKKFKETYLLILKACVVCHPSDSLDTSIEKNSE

[13] = target: Melanocortin receptor 3 (Mus musculus) (UniProt P33033); assay: Agonist activity at mouse MC3 receptor at 100 uM to 5 mM
Melanocortin receptor 3 (Mus musculus), sequence (P33033 whole entry): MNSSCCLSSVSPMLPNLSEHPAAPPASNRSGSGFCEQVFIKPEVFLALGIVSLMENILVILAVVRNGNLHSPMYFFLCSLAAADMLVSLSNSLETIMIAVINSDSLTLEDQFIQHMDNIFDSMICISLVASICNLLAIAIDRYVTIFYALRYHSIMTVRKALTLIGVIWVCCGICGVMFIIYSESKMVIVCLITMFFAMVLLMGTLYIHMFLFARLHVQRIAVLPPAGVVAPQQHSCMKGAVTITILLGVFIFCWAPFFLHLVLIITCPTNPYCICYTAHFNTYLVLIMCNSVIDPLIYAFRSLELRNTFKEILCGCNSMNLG

[14] = target: D(1A) dopamine receptor (Homo sapiens) (UniProt P21728); assay: Agonist activity at human D1 receptor at 100 uM to 5 mM
D(1A) dopamine receptor (Homo sapiens), sequence (P21728 whole entry): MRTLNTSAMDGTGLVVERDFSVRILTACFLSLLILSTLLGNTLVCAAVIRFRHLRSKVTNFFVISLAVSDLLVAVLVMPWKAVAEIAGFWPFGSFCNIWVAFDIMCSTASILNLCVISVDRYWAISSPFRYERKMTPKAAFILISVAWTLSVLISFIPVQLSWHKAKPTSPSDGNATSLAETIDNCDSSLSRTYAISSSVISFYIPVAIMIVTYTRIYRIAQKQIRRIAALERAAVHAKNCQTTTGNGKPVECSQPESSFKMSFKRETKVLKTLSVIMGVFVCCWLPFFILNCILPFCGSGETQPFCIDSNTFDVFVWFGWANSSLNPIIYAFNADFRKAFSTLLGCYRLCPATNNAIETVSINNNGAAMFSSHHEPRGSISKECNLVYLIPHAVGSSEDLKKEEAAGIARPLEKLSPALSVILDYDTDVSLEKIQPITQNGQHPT

Melanocortin receptor 5 (Mus musculus), sequence (P41149 whole entry): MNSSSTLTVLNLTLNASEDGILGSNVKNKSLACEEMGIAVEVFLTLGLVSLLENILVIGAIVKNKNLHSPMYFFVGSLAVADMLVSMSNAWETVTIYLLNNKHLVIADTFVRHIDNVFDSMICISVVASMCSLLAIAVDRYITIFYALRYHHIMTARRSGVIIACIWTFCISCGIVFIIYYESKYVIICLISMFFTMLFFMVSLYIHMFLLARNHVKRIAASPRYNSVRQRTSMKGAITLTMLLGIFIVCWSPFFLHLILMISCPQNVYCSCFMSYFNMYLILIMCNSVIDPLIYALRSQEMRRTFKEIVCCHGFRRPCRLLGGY

SMILES	Activity [1]	Activity [2]	Activity [3]	Activity [4]	EC50 (Neuromedin-U receptor 2; read-out: EC50)	Activity [5]	Activity [6]	Activity [7]	Activity [8]	Activity [9]	Activity [10]	Activity [11]	Activity [12]	Activity [13]	Activity [14]	EC50 (Neuromedin-U receptor 2; hek293)
O=c1c(O)c(-c2ccccc2F)oc2ccccc12	inactive	inactive	inactive	inactive	37.3 µM	inactive	inactive	inactive	inactive	inactive	inactive	inactive	inactive	inactive	inactive	–
COc1c(-c2cc(Br)ccc2F)oc2ccccc2c1=O	inactive	inactive	inactive	inactive	–	inactive	inactive	inactive	inactive	inactive	inactive	inactive	inactive	inactive	inactive	Not Active
O=c1c(O)c(-c2ccc(O)c(O)c2)oc2ccccc12	inactive	inactive	inactive	inactive	–	inactive	inactive	inactive	inactive	inactive	inactive	inactive	inactive	inactive	inactive	Not Active
O=c1c(O)c(-c2cccc(Br)c2)oc2ccccc12	inactive	inactive	inactive	inactive	–	inactive	inactive	inactive	inactive	inactive	inactive	inactive	inactive	inactive	inactive	Not Active
CN(C)c1ccc(-c2oc3ccccc3c(=O)c2O)cc1	inactive	inactive	inactive	inactive	–	inactive	inactive	inactive	inactive	inactive	inactive	inactive	inactive	inactive	inactive	Not Active
O=c1c(O)c(-c2ccc(Br)cc2F)oc2ccccc12	inactive	inactive	inactive	inactive	73 µM	inactive	inactive	inactive	inactive	inactive	inactive	inactive	inactive	inactive	inactive	–
O=c1c(O)c(-c2cc(Br)ccc2F)oc2ccccc12	inactive	inactive	inactive	inactive	14 µM	inactive	inactive	inactive	inactive	inactive	inactive	inactive	inactive	inactive	inactive	–
COc1ccc(-c2cc(=O)c3ccccc3o2)cc1O	inactive	inactive	inactive	inactive	–	inactive	inactive	inactive	inactive	inactive	inactive	inactive	inactive	inactive	inactive	Not Active
COc1ccc(C2C=Cc3ccccc3O2)cc1O (racemic)	inactive	inactive	inactive	inactive	–	inactive	inactive	inactive	inactive	inactive	inactive	inactive	inactive	inactive	inactive	Not Active
COc1ccc(C2C=Cc3ccccc3O2)cc1 (racemic)	inactive	inactive	inactive	inactive	–	inactive	inactive	inactive	inactive	inactive	inactive	inactive	inactive	inactive	inactive	Not Active
